Assay results published in ChEMBL document CHEMBL3352330, “Discovery of azetidine based ene-amides as potent bacterial enoyl ACP reductase (FabI) inhibitors” (Eur J Med Chem, 2014).
≈ marks a conversion by molar mass, not a printed value.

What was measured:
[1] = AUC in Swiss albino CD-1 mouse at 10 mg/kg, po administered as single dose; type: ADME, organism-based; design: dose 10 mg/kg, route oral; conditions: plasma
Summary of the method: (§1)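 Blood drawn from the retro-orbital plexus into EDTA at set times (sparse sampling, n = 3 per time point). Plasma stored at −20 °C and assayed by LC-MS/MS. Parameters from non-compartmental analysis.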

[2] = Metabolic stability in mouse liver mirosomes assessed as compound remaining at 1 uM after 60 mins by LC-MS/MS analysis; type: ADME, tissue-based; conditions: liver microsomes, read-out: Stability
Summary of the method: (§2)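 Compound tested at 1 µM in mouse liver microsomes (0.3 mg/mL protein) with 1 mM NADPH in KH₂PO₄ buffer, pH 7.4, at 37 °C. Reactions stopped at 0, 15 and 60 min with acetonitrile containing carbamazepine internal standard. Samples centrifuged and the supernatant analysed by LC-MS/MS.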

[3] = test system: Staphylococcus epidermidis; assay: Antibacterial activity against methicillin-resistant Staphylococcus epidermidis AUCC 704 after 16 to 20 hrs by broth microdilution method; type: functional
Summary of the method: (§3)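 Broth microdilution in MHB, serial two-fold compound dilutions; final inoculum 5 × 10⁵ CFU/mL; broth, compound and organism controls in duplicate; S. aureus ATCC 29213 as quality control strain; incubation 35 °C, 16–20 h, ambient air; growth read by unaided eye with viewing device, end point set against no-antibiotic control wells.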

[4] = Metabolic stability in mouse liver mirosomes assessed as compound remaining at 1 uM after 15 mins by LC-MS/MS analysis; type: ADME, tissue-based; conditions: liver microsomes, read-out: Stability; summary of the method: as §2
Staphylococcus aureus [5] = assay: Antibacterial activity against methicillin-sensitive Staphylococcus aureus ATCC 29213 after 16 to 20 hrs by broth microdilution method; type: functional; summary of the method: as §3
[6] = Tmax in Swiss albino CD-1 mouse at 10 mg/kg, po administered as single dose; type: ADME, organism-based; design: dose 10 mg/kg, route oral; conditions: in vivo
Summary of the method: as §1, with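 “Oral gavage, 10 mg/kg single dose, given as a suspension in 0.25% Tween 80 with 0.225% sodium carboxymethyl cellulose. Blood” for “Blood”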

[7] = Half life in Swiss albino CD-1 mouse at 10 mg/kg, po administered as single dose; type: ADME, organism-based; design: dose 10 mg/kg, route oral; conditions: in vivo; summary of the method: as §1
Staphylococcus aureus [8] = assay: Antibacterial activity against methicillin-resistant Staphylococcus aureus ATCC 33591 after 16 to 20 hrs by broth microdilution method; type: functional; summary of the method: as §3
[9] = Cmax in Swiss albino CD-1 mouse at 10 mg/kg, po administered as single dose; type: ADME, organism-based; design: dose 10 mg/kg, route oral; conditions: in vivo; summary of the method: as §1
[10] = target: T1, Enoyl-[acyl-carrier-protein] reductase [NADPH] FabI (Staphylococcus aureus) (UniProt Q6GI75); assay: Inhibition of Staphylococcus aureus FabI-mediated reduction of enoyl-ACP preincubated at 1 uM for 30 mins measured after 2 hrs by spectrophotometry
T1 sequence (whole entry): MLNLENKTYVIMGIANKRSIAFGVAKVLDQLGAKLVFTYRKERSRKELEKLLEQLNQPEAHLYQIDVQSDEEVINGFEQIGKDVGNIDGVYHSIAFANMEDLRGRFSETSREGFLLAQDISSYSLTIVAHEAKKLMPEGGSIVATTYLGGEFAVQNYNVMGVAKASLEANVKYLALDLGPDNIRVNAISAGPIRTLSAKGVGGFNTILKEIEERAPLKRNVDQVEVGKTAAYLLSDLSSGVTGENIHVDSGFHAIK
Summary of the method: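 Spectrophotometric FabI assay in 100 mM sodium ADA buffer, pH 6.5. Enzyme (2400 ng/assay) preincubated 30 min with NADH and compound. Reaction started with crotonoyl CoA. After 2 h at room temperature, NADH oxidation read as the fall in absorbance at 340 nm.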

[11] = target: T2, Enoyl-[acyl-carrier-protein] reductase [NADPH] FabI (Staphylococcus aureus, UniProt Q6GI75); assay: Inhibition of Staphylococcus aureus FabI-mediated reduction of enoyl-ACP preincubated for 30 mins measured after 2 hrs by spectrophotometry
T2 sequence (Q6GI75 whole entry): T1 sequence (whole entry)

Staphylococcus aureus [12] = assay: Antibacterial activity against methicillin-resistant Staphylococcus aureus ATCC 33591 infected in Swiss albino CD-1 mouse compound administered orally bid at 1 hr and 4 hrs post infection; type: functional; conditions: ATCC 33591, po

Row | SMILES | AUC [1] | remaining at 1 h, 1 µM [2] | MIC [3] | remaining at 0.25 h, 1 µM [4] | MIC (Staphylococcus aureus [5]) | Tmax [6] | half-life [7] | MIC (Staphylococcus aureus [8]) | Cmax [9] | inhibition [10] | IC50 [11] | ED50 (Staphylococcus aureus [12])
1 | Cc1c(C2CN(C(=O)/C=C/c3cnc4c(c3)CNCC(=O)N4)C2)oc2ccccc12 | 9000 ng·h/mL | 76.4% | 1 µg/mL (≈ 2.48 µM) | 96.2% | 0.25 µg/mL (≈ 0.621 µM) | 0.5 h | 8.5 h | 0.25 µg/mL (≈ 0.621 µM) | 2250 ng/mL | 83% | 384 nM | 
2 | O=C1CCc2cc(/C=C/C(=O)N3CC(c4ccccc4)C3)cnc2N1 |  |  | 2 µg/mL (≈ 6 µM) |  | 1 µg/mL (≈ 3 µM) |  |  | 2 µg/mL (≈ 6 µM) |  | 80% | 488 nM | 
3 | O=C1CCc2cc(/C=C/C(=O)N3CC(COc4ccccc4F)C3)cnc2N1 |  |  | 2 µg/mL (≈ 5.24 µM) |  | 1 µg/mL (≈ 2.62 µM) |  |  | 1 µg/mL (≈ 2.62 µM) |  | 99% | 378 nM | 
4 | CC(=O)NC[C@H]1CN(c2ccc(N3CCOCC3)c(F)c2)C(=O)O1 [LINEZOLID] |  |  |  |  |  |  |  |  |  |  |  | 2.8 mg/kg
5 | O=C1CCc2cc(/C=C/C(=O)N3CC(COc4ccc(F)cc4)C3)cnc2N1 |  |  | 1 µg/mL (≈ 2.62 µM) |  | 0.25 µg/mL (≈ 0.655 µM) | 2 h |  | 0.5 µg/mL (≈ 1.31 µM) |  | 92% | 316 nM | 
6 | Cc1c(C2CN(C(=O)/C=C/c3cnc4c(c3)CCC(=O)N4)C2)oc2ccc(Cl)cc12 |  |  | 0.5 µg/mL (≈ 1.19 µM) |  | 0.25 µg/mL (≈ 0.593 µM) | 1 h |  | 0.25 µg/mL (≈ 0.593 µM) |  | 82% | 204 nM | 
7 | Cc1c(CN(C)C(=O)/C=C/c2cnc3c(c2)CCC(=O)N3)oc2ccccc12 [AFN-1252] | 2200 ng·h/mL | 17.5% | 0.008 µg/mL (≈ 0.0213 µM) | 55.4% | 0.008 µg/mL (≈ 0.0213 µM) | 1 h | 1.84 h | 0.008 µg/mL (≈ 0.0213 µM) | 440 ng/mL | 100% | 29 nM | 
8 | O=C1CCc2cc(/C=C/C(=O)N3CC(Cc4nc5ccccc5s4)C3)cnc2N1 |  |  | 2 µg/mL (≈ 4.94 µM) |  | 2 µg/mL (≈ 4.94 µM) |  |  | 4 µg/mL (≈ 9.89 µM) |  | 41% |  | 
9 | COc1ccc2oc(C3CN(C(=O)/C=C/c4cnc5c(c4)CCC(=O)N5)C3)c(C)c2c1 |  |  | 2 µg/mL (≈ 4.79 µM) |  | 0.5 µg/mL (≈ 1.2 µM) |  |  | 1 µg/mL (≈ 2.4 µM) |  |  |  | 
10 | Cc1c(C2CN(C(=O)/C=C/c3cnc4c(c3)CN(C)CC(=O)N4)C2)oc2ccccc12 |  | 6.6% | 0.5 µg/mL (≈ 1.2 µM) | 25.6% | 0.25 µg/mL (≈ 0.6 µM) |  |  | 0.25 µg/mL (≈ 0.6 µM) |  | 99% | 112 nM | 
11 | O=C1CCc2cc(/C=C/C(=O)N3CC(COc4ccc5ccccc5c4)C3)cnc2N1 |  |  | > 32 µg/mL |  | 4 µg/mL (≈ 9.67 µM) |  |  | 4 µg/mL (≈ 9.67 µM) |  | 68% | 1410 nM | 
12 | Cc1cccc(OCC2CN(C(=O)/C=C/c3cnc4c(c3)CCC(=O)N4)C2)c1 |  |  | 2 µg/mL (≈ 5.3 µM) |  | 2 µg/mL (≈ 5.3 µM) |  |  | 2 µg/mL (≈ 5.3 µM) |  | 47% |  | 
13 | O=C1CCc2cc(/C=C/C(=O)N3CC(c4ccccn4)C3)cnc2N1 |  |  | 16 µg/mL (≈ 47.8 µM) |  | 4 µg/mL (≈ 12 µM) |  |  | 8 µg/mL (≈ 23.9 µM) |  | 87% | 242 nM | 
14 | Cc1c(C2CN(C(=O)/C=C/c3ccc(NC(=O)Cn4ccnn4)nc3)C2)oc2ccccc12 |  |  | > 32 µg/mL |  | > 32 µg/mL |  |  | > 32 µg/mL |  | 66% | 843 nM | 
15 | Cc1cc(C2CN(C(=O)/C=C/c3cnc4c(c3)CCC(=O)N4)C2)nc2ccccc12 |  |  | > 32 µg/mL |  | 32 µg/mL (≈ 80.3 µM) |  |  | > 32 µg/mL |  | 84% | 242 nM | 
16 | O=C1CCc2cc(/C=C/C(=O)N3CC(Oc4nc5ccccc5s4)C3)cnc2N1 |  |  | > 32 µg/mL |  | > 32 µg/mL |  |  | > 32 µg/mL |  | 16% |  | 
17 | Cc1ccccc1OCC1CN(C(=O)/C=C/c2cnc3c(c2)CCC(=O)N3)C1 |  |  | 1 µg/mL (≈ 2.65 µM) |  | 0.25 µg/mL (≈ 0.662 µM) | 2 h |  | 0.5 µg/mL (≈ 1.32 µM) |  | 80% | 177 nM | 
18 | O=C1CCc2cc(/C=C/C(=O)N3CC(Oc4ccccc4)C3)cnc2N1 |  |  | 16 µg/mL (≈ 45.8 µM) |  | 4 µg/mL (≈ 11.4 µM) |  |  | 4 µg/mL (≈ 11.4 µM) |  | 35% |  | 
19 | O=C1CCc2cc(/C=C/C(=O)N3CC(COc4cccc(F)c4)C3)cnc2N1 |  |  | 2 µg/mL (≈ 5.24 µM) |  | 1 µg/mL (≈ 2.62 µM) |  |  | 2 µg/mL (≈ 5.24 µM) |  | 89% | 438 nM | 
20 | Cc1c(C2CN(C(=O)/C=C/c3cnc4c(c3)NCCC(=O)N4)C2)oc2ccccc12 |  |  | 1 µg/mL (≈ 2.48 µM) |  | 0.25 µg/mL (≈ 0.621 µM) |  |  | 0.5 µg/mL (≈ 1.24 µM) |  | 92% | 316 nM | 
21 | Cc1c(C2CN(C(=O)/C=C/c3cnc4c(c3)CN(CCN3CCOCC3)CC(=O)N4)C2)oc2ccccc12 |  |  | 2 µg/mL (≈ 3.88 µM) |  | 1 µg/mL (≈ 1.94 µM) |  |  | 1 µg/mL (≈ 1.94 µM) |  | 100% | 289 nM | 
22 | O=C1CCc2cc(/C=C/C(=O)N3CC(OCc4ccccc4)C3)cnc2N1 |  |  | 2 µg/mL (≈ 5.5 µM) |  | 1 µg/mL (≈ 2.75 µM) |  |  | 2 µg/mL (≈ 5.5 µM) |  | 69% | 376 nM | 
23 | CC(=O)Nc1ccc(/C=C/C(=O)N2CC(c3oc4ccccc4c3C)C2)cn1 |  |  | 8 µg/mL (≈ 21.3 µM) |  | 1 µg/mL (≈ 2.66 µM) |  |  | 1 µg/mL (≈ 2.66 µM) |  | 97% | 161 nM | 
24 | Cc1c(C2CN(C(=O)/C=C/c3cnc4c(c3)CCC(=O)N4)C2)sc2ccccc12 |  |  | 2 µg/mL (≈ 4.96 µM) |  | 0.125 µg/mL (≈ 0.31 µM) | 4 h |  | 0.25 µg/mL (≈ 0.62 µM) |  | 89% | 709 nM | 
25 | Cc1ccc(OCC2CN(C(=O)/C=C/c3cnc4c(c3)CCC(=O)N4)C2)cc1 |  |  | 2 µg/mL (≈ 5.3 µM) |  | 1 µg/mL (≈ 2.65 µM) |  |  | 1 µg/mL (≈ 2.65 µM) |  | 67% | 921 nM | 
26 | Cc1c(C2CN(C(=O)/C=C/c3cnc4c(c3)CN(CCN3CCOCC3)C(=O)N4)C2)oc2ccccc12 |  |  | 2 µg/mL (≈ 3.99 µM) |  | 1 µg/mL (≈ 1.99 µM) |  |  | 1 µg/mL (≈ 1.99 µM) |  | 105% | 58 nM | 
27 | O=C1CCc2cc(/C=C/C(=O)N3CC(c4nc5ccccc5s4)C3)cnc2N1 |  |  | 1 µg/mL (≈ 2.56 µM) |  | 0.25 µg/mL (≈ 0.64 µM) | 2 h |  | 0.25 µg/mL (≈ 0.64 µM) |  | 83% | 373 nM | 
28 | Cc1c(C2CN(C(=O)/C=C/c3cnc4c(c3)CCC(=O)N4)C2)oc2ccccc12 |  |  | 0.5 µg/mL (≈ 1.29 µM) |  | 0.06 µg/mL (≈ 0.155 µM) | 2 h |  | 0.06 µg/mL (≈ 0.155 µM) |  | 96% | 141 nM | 0.9 mg/kg
29 | O=C1CCc2cc(/C=C/C(=O)N3CC(COc4ccccc4)C3)cnc2N1 |  |  | 1 µg/mL (≈ 2.75 µM) |  | 0.25 µg/mL (≈ 0.688 µM) |  |  | 0.25 µg/mL (≈ 0.688 µM) |  | 81% | 265 nM | 
30 | O=C1CCc2cc(/C=C/C(=O)N3CCC3)cnc2N1 |  |  | > 32 µg/mL |  | > 32 µg/mL |  |  | > 32 µg/mL |  | 15% |  | 
